Compounds with a hit are over-represented: about 12% of the library has one in this group of screens.
KCC2 mod – modulators of human KCC2 chloride dependent transport | Q9H2X9 | KCC2 cells, thallium flux FluoZin-2 fluorescence | B-score of Tl+ flux slope (higher = more flux/activation; lower = inhibition) at 10 µM | actives 2.2% (n = 190,000) | AID 1456;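 active = thallium flux slope and its plate-corrected score both differing from the plate sample mean at a set confidence after two filtering rounds, in either direction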;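 also: slope of fluorescence scaled to starting intensity during 10 to 20 s after thallium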
Target sequence (Q9H2X9 whole entry, looked up): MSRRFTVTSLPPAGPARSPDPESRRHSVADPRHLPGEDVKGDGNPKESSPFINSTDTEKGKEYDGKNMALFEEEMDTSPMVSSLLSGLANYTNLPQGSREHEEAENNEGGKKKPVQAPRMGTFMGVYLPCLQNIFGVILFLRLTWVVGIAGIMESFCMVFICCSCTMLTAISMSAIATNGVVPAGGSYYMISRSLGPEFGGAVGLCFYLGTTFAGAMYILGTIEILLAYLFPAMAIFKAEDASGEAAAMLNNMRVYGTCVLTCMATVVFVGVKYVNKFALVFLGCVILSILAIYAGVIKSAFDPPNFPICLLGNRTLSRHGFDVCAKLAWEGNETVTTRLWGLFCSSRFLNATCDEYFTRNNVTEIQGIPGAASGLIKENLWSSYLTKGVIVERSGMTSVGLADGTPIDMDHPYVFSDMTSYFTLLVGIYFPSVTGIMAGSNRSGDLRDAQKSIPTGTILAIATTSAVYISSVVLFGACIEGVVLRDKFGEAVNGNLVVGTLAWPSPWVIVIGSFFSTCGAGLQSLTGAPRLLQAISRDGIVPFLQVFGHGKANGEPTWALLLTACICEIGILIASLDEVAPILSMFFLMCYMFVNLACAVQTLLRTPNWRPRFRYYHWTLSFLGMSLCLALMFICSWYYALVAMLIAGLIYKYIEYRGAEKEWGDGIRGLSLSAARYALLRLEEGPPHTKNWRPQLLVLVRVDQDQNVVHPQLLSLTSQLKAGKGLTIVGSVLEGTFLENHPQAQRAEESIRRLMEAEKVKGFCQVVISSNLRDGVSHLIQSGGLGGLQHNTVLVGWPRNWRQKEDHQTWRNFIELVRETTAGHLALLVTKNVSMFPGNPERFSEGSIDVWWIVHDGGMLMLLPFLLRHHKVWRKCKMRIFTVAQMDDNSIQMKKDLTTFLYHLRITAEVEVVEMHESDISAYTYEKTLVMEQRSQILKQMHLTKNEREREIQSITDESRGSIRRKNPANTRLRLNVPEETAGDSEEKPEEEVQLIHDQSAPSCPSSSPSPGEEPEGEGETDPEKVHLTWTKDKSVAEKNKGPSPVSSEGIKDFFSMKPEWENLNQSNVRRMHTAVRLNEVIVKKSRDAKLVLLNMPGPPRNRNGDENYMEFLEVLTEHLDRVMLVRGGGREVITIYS
L major viab – reduces viability of Leishmania major promastigotes. resazurin fluorescence viability. inhibition, % at 10 µM. actives 9% (n = 200,000). AID 1063; in the data active = inhibition above about 50%;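 also: promastigotes grown with compound for 44 hours at 28 °C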
WT yeast gro inh – growth inhibition of WT yeast, mitochondrial fusion screen. mitochondrial fusion phenotypic screen, WT strain. inhibition, % at 10 µM. actives 2.1% (n = 190,000); in the data active = inhibition above about 58%; tested in S. cerevisiae
Diaphorase act – activates diaphorase or chemically reduces, flagging diaphorase assay artifacts; Diaphorase/resazurin coupled assay, resorufin fluorescence, 16 min; stronger effect = higher value; 1 = vehicle wells, 0 = NADH-free wells; activation factor at 20 µM; actives 0.005% (n = 190,000);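 active = diaphorase activity raised at least twofold by the compound at 20 µM; inactive = activation factor below 2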
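Material: Clostridium kluyveri diaphorase, purified enzyme; Quantity: enzyme 0.07 U/mL final; Medium: HEPES pH 7.4 buffer with MgCl2 and Tween 20; Dosing: single compound dose of 20 µM, 1% DMSO final; Schedule: 16 min reaction at room temperature; Measured by: red resorufin fluorescence at 544/590 nm excitation/emission.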
Diaphorase inh – inhibits diaphorase or chemically oxidizes, flagging diaphorase assay artifacts. diaphorase resazurin-to-resorufin fluorescence, NADH, 16 min; bacterial (C. kluyveri) enzyme, not human. inhibition, % at 20 µM. actives 0.69% (n = 190,000);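 active = primary screen inhibition at 20 µM above a set limit, cut at about 50% in these data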
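Assay system: diaphorase enzyme from Clostridium kluyveri. Quantity: enzyme working solution with 0.14 U/mL diaphorase. Schedule: reaction incubation of 16 min at room temperature. Technique: resorufin fluorescence, excitation 544 nm, emission 590 nm. Controls: No-NADH positive control and DMSO neutral control.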
ROMK primary – human ROMK K+ channel modulation, primary screen | P48048 | Tet-inducible ROMK, thallium flux fluorescence; actives lie on both sides | B-score at 10 µM | actives 2% (n = 130,000);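 active = signal ratio slope over the read window, or its plate-corrected B-score, at least 3 SD from the plate mean, either direction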;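 also: B-score of the F/F0 ratio slope over 7 to 12 s after thallium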
Each line names hits and unclear results; the compound was inactive in the other large screens.

O=C(Nc1ccc(S(=O)(=O)N2CCCCC2)cc1)C1CCCN(C(=O)c2ccc(Cl)cc2)C1 (configuration not stated)	L major viab 55.7
COC(=O)c1sccc1NC(=O)C1CC1	none (no result: L major viab, WT yeast gro inh, Diaphorase act, Diaphorase inh, ROMK primary)
COc1cc2c(cc1OC)C(c1cccs1)N(C(=O)C(C)C)CC2 (configuration not stated)	L major viab 73 (no result: ROMK primary)
Cn1c(=O)c(=O)n(C)c2cc(S(=O)(=O)Nc3ccc4c(c3)OCCO4)ccc21	L major viab 64.0 (no result: ROMK primary)
CC(=O)Nc1ccc(S(=O)(=O)N2CCN(C)CC2)cc1	WT yeast gro inh 64 (no result: KCC2 mod)
CCCCCCNc1nc(Cl)nc(NC(C)(C)CO)n1	none (no result: L major viab, WT yeast gro inh, Diaphorase act, Diaphorase inh, ROMK primary)
O=c1c(OC2OC(CO)C(O)C(O)C2O)c(-c2ccc(O)c(O)c2)oc2cc(O)cc(O)c12 (configuration not stated)	Diaphorase inh 62
Cc1ccc(C(=O)OC(C(=O)Nc2ccc(Cl)cc2C(F)(F)F)c2ccccc2)cc1 (configuration not stated)	L major viab 69
N/C(=N\OC(=O)c1ccc(Cl)c(Cl)c1)c1ccccn1	none (no result: ROMK primary)
COc1ccccc1NC(=O)c1ccc(NS(=O)(=O)c2ccc(F)c(F)c2F)cc1	L major viab 66.0
CSCc1nnc(NC(=O)c2ccc(S(=O)(=O)N(CC(C)C)CC(C)C)cc2)o1	L major viab 79, WT yeast gro inh 72 (no result: ROMK primary)
C[C@@H]1C=C(C(=O)N2CCOCC2)O[C@H](OCc2ccc(CO)cc2)C1	none (no result: ROMK primary)
Cc1ccc(CNc2ccc3c(c2)OCO3)cc1	L major viab 100.3 (no result: ROMK primary)
CCOCCCNC(=S)N1CCC(NC(=O)C23CC4CC(CC(C4)C2)C3)CC1	L major viab 63
CC1CN(C(=O)N(C)C)CCN1C(=O)N(C)C (configuration not stated)	WT yeast gro inh 66
O=C(N/N=C/c1ccccn1)c1[nH]c2ccc([N+](=O)[O-])cc2c1-c1ccccc1	L major viab 98, WT yeast gro inh 65
Cc1cc(C)c(S(=O)(=O)c2ccccc2C)c(Oc2ccccc2)n1	none (no result: KCC2 mod, ROMK primary)
COc1ccc(-n2c(O)c(Cc3ccccc3)c(=O)n3nc(-c4ccccc4)c(=O)cc23)cc1	none
S=C(Nc1ccccc1Cl)NC1CCCCCC1	none
COc1cc2c(cc1OC)C1(CCCC1)CNC2c1cccc([N+](=O)[O-])c1 (configuration not stated)	none
Cc1sc2ncnc(NCCCN3CCCC3=O)c2c1C	none
O=C(NCC(c1cccnc1)N1CCN(c2ccccc2F)CC1)c1ccccc1 (configuration not stated)	L major viab 83.5 (no result: ROMK primary)
Cn1cccc1/C=C1\Cc2ccccc2C1=O	none
COc1ccc(OC)c(Cc2nnc(CCC(=O)NCc3nc4ccccc4s3)o2)c1	none
CC1=C(C(=O)OCc2ccc3c(c2)OCO3)C(c2ccccc2OCc2ccccc2)NC(=O)N1 (configuration not stated)	L major viab 99 (no result: KCC2 mod)
CCOC(Cn1cc(C)c(=O)[nH]c1=O)OCC	none
Cc1cc(N/N=C/c2ccccc2Cl)nc(NCc2ccccc2)n1	L major viab 86 (no result: ROMK primary)
Clc1ncnc2scc(-c3ccccc3)c12	none (no result: ROMK primary)
O=C(CSc1ccccc1)NCc1ccccn1	none
O=C(CN1CCN(CCN2C(=O)c3cccc4cccc(c34)C2=O)CC1)c1ccc(Cl)cc1	L major viab 86.7
O=C1CCCC/C1=N\Nc1ccc(OCc2ccccc2)cc1	none
COc1ccc(NC2c3ccccc3C(=O)N2c2ccccn2)cc1 (configuration not stated)	none (no result: L major viab, WT yeast gro inh, Diaphorase act, Diaphorase inh)
c1ccc(-c2nc(N3CCCC3)nc3ccccc23)cc1	none (no result: ROMK primary)
CN1/C(=C\P(=O)(N(C)C)N(C)C)C(C)(C)c2ccccc21	L major viab 99 (no result: KCC2 mod)
O=C(CN1CCN(Cc2ccc3c(c2)OCO3)CC1)c1c[nH]c2ccccc12	L major viab 85.9 (no result: ROMK primary)
c1cnc(SCCOc2ccc3c(c2)CCC3)nc1	none
O=C(/C=C/c1cn(-c2ccccc2)nc1-c1cccc(Cl)c1)N1CCN(c2ccccn2)CC1	none
C=CCn1c(=N)n(CC(=O)c2ccc(Br)s2)c2ccccc21	L major viab 97 (no result: ROMK primary)
CCOP(=O)(OCC)C(Nc1ccc(C)cc1)c1ccco1 (configuration not stated)	none
O=C(O)C1CSC2(c3ccc(Br)cc3)CCC(=O)N12 (configuration not stated)	none
Cc1ccccc1C(=O)NNC(=S)NC(=O)COc1ccccc1	KCC2 mod 19.5
COc1cc(OC)cc(C(=O)N[C@H](C(=O)Nc2cc(C)cc(C)c2)C(C)C)c1	none (no result: KCC2 mod)
COC(=O)[C@@]1(Cc2ccc(OC)cc2)[C@H]2c3cc(C(=O)N4CCCC4)n(Cc4ccc(C)o4)c3C[C@H]2CN1C(=O)c1ccccc1	L major viab 53, WT yeast gro inh 65
C=CCN(CC=C)C(=O)Nc1ccc2nc(C)sc2c1	none
O=[N+]([O-])c1nn(-c2ccccc2)n(O)c1=NC1CCN(Cc2ccccc2)CC1	none
CCc1nnc(NC(=O)C2CCCN(S(=O)(=O)c3ccc(OC)cc3)C2)s1 (configuration not stated)	none (no result: Diaphorase act, Diaphorase inh)
C#C[C@]1(O)CC[C@H]2[C@@H]3CCc4cc(OC5CCCC5)ccc4[C@H]3CC[C@@]21C	WT yeast gro inh 96 (no result: L major viab, ROMK primary)
CCCN1C(=O)/C(=N\OCC(=O)Nc2ccc(C(C)C)cc2)c2ccccc21	none (no result: ROMK primary)
CC(=O)Oc1c(C)cc(Cl)cc1C(=O)Nc1ccc([N+](=O)[O-])cc1Cl	WT yeast gro inh 85
Cc1ccc(N(C(=O)c2ccccc2Cl)C2=NC(C)CS2)c(C)c1 (configuration not stated)	L major viab 94, WT yeast gro inh 72
Cc1cc(OCCOCCN(C)CCO)cc(C)c1Cl	L major viab 95 (no result: ROMK primary)
COC(=O)c1ccc(C(=O)OC)c(NC2=NS(=O)(=O)c3ccccc32)c1	none
COc1ccc(C(=O)COC(=O)CNC(=O)c2cc(OC)cc(OC)c2)cc1	none (no result: ROMK primary)
COc1ccccc1/C=C/C(=O)N1CCC(c2ccccc2)C1 (configuration not stated)	none
CNC(=S)NCCc1c[nH]c2ccc(OC)cc12	none
Cc1cc(C)n2nc(C(=O)Nc3ccc4c(c3)OCO4)nc2n1	L major viab 67 (no result: ROMK primary)
O=C(CSc1nnc(-c2cnccn2)n1Cc1ccco1)c1ccccc1	WT yeast gro inh 99 (no result: ROMK primary)
CC(C)c1cc(Br)ccc1OCCN1C(=O)NC(C)(C)C1=O	none
S=c1[nH]nc(-c2ccco2)n1/N=C/c1cccs1	none
Cc1cc(C)c2[nH]c(=O)c(CN(Cc3cccs3)C(=S)NCc3ccco3)cc2c1	L major viab 99
CCCNc1nc(N2CCCC2)nc(N2CCCC2)n1	L major viab 89 (no result: Diaphorase act, Diaphorase inh)
Oc1c(Cl)cc(Cl)cc1/C=N/c1nc(-c2ccc(Cl)cc2)cs1	none (no result: L major viab, WT yeast gro inh, Diaphorase act, Diaphorase inh, ROMK primary)
Cc1ccc(C(=O)NC(=S)NNS(=O)(=O)c2ccccc2)cc1	none (no result: Diaphorase act, Diaphorase inh)
COc1ccc(C2/C=C\CN(Cc3ccncc3)CC(=O)N2Cc2ccc(F)cc2)cc1 (configuration not stated)	none (no result: L major viab, WT yeast gro inh, Diaphorase act, Diaphorase inh, ROMK primary)

Assay outcomes from PubChem BioAssay.
